Screens from PubChem BioAssay.
STAT3 activator = IL-6 driven STAT3 reporter potentiators, primary screen, U3A cells, luciferase, luminescence, MLSCN library | actives 0.91% (n = 190,000) | AID 871, 2007 | activation (% of control), % at 5.6 µM | IL-6 STAT3-luciferase reporter; 100% = signal with IL-6 EC80 alone;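 active = activation above the screen-wide mean of compound activation plus 3 SD, cut at about 130% in these data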;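 note: 0% = background luminescence of wells with medium and substrate only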
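Material: human U3A cells carrying STAT3-luciferase construct. Measured by: reporter luminescence signal. Timing: compound 1 h, then IL-6 6 h at 37 °C.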
STAT1 blocker = STAT1 signaling inhibitors, primary screen, cell-based, HTS, luciferase reporter. actives 0.35% (n = 200,000). AID 920, 2007. NIH 3T3 STAT1-luciferase reporter, IFN-gamma, luminescence. inhibition, % at 5.5 µM;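 active = inhibition above a set limit, the mean inhibition across all tested compounds plus 3 SD, cut at about 34% in these data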;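 note: 0% = IFN-gamma with DMSO and 100% = IFN-gamma with 300 µM nifuroxazide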
STAT1 act = STAT1 signaling activators, primary screen, cell-based, HTS, luciferase reporter | NIH 3T3 STAT1-luciferase reporter, IFN-gamma, luminescence; 100% = IFN-gamma alone, no compound | activation (% of control), % at 5.5 µM | actives 2.6% (n = 200,000);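 active = activation above the screen-wide mean activation plus 3 SD, cut at about 130% in these data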;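 note: raw ratio to IFN-gamma control signal so 100% means no change and 0% no light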
FLuc inh counter = firefly luciferase enzyme inhibitors, primary screen, artefact control for luciferase-based inhibitor screens, biochemical, luminescence, ATPLite | inhibition, % at 10 µM | actives 1.5% (n = 200,000) | AID 1006, 2008 | Luciferin 4-monooxygenase (Photinus pyralis), P08659 | 10 min;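 active = inhibition above about 50% when tested at 10 µM, limit read from the data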
Target sequence (P08659 whole entry, looked up): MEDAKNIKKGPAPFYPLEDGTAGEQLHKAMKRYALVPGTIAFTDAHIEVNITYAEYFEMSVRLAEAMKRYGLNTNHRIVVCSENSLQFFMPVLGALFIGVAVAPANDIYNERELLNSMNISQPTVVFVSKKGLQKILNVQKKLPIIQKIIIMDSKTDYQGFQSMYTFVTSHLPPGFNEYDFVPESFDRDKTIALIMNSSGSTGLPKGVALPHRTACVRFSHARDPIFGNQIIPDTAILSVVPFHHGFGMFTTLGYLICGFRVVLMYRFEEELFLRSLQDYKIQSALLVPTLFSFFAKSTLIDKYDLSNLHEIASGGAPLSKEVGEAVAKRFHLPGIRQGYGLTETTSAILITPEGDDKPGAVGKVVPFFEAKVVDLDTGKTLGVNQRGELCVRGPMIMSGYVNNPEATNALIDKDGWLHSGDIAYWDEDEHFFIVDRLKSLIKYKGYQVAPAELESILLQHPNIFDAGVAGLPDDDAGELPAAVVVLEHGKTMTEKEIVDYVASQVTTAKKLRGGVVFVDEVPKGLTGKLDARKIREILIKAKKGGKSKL
FLuc stim CS = FLuc activators, initial screening, artefact control for FLuc-dependent activation tests, biochemical, ATPlite luminescence | ATPlite luciferase biochemical, 10 min; 0 = ATP-free wells, 1 = DMSO control | 200,000 tested, under 10 active | Luciferin 4-monooxygenase (Photinus pyralis), P08659 | activation factor at 10 µM;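 active = luciferase activation factor, scaled between plate controls, of at least 2 with compound at 10 µM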
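Assay system: Luciferase/luciferin detection reagent, cell-free biochemical luciferase assay / Also added: ATP substrate / Schedule: 10 min at ambient temperature / Measured by: luminescence measurement of luciferase light output / Benchmarks: low control with PBS replacing ATP, high control enzyme plus ATP without compound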
STAT3 inh = IL-6 driven STAT3 reporter inhibitors, primary screen, U3A cells, luciferase, luminescence, MLSCN library; IL-6 STAT3-luciferase reporter; host cell line lacks STAT1; AID 862, 2007; inhibition, % at 5.5 µM; actives 0.89% (n = 190,000);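 active = inhibition above the mean inhibition across all screened compounds plus 3 SD, cut at about 44% in these data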;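 note: 0% = DMSO only wells and 100% = 100 µM nifuroxazide control wells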
The depositor's hits bear a star. An excerpt weighted towards active compounds, which were near 4.9% of everything screened.

Screening COc1cccc(NC(=O)C(=O)NCc2ccncc2)c1 returned STAT3 activator 97, STAT1 blocker -33, STAT1 act 129*, FLuc inh counter 9, FLuc stim CS 0.9 and STAT3 inh 10.
`Nc1ccc2nc(-c3cccs3)[nH]c2c1` gave STAT3 activator 93, STAT1 blocker -28, STAT1 act 124, FLuc inh counter 38, FLuc stim CS 0.6 and STAT3 inh 10.
COc1ccc(N2CCN(c3ncnc4c3[nH]c3ccccc34)CC2)cc1 was read as STAT3 activator 35, STAT1 blocker 41*, STAT1 act 64, FLuc inh counter -6, FLuc stim CS 1.1 and STAT3 inh 77*.
For CCC(=O)Oc1ccc(-c2cnc3ccccc3n2)cc1 the results were STAT3 activator 94, STAT1 blocker -47, STAT1 act 142*, FLuc inh counter 64*, FLuc stim CS 0.4 and STAT3 inh 12.
`CN(C)/C=N/c1nc(-c2ccc3c(c2)OCO3)cs1` gave STAT3 activator 108, STAT1 blocker -11, STAT1 act 110, FLuc inh counter 28, FLuc stim CS 0.7 and STAT3 inh -10.
For c1ccc2[nH]c(SCC3CCCCO3)nc2c1 (stereo not drawn) the results were STAT3 activator 98, STAT1 blocker -36, STAT1 act 131*, FLuc inh counter 41, FLuc stim CS 0.6 and STAT3 inh 6.
`CCn1cc(Cl)c(C(=O)N2N=C(c3ccc4ccccc4c3)CC2c2ccccc2O)n1` (stereo not drawn) gave STAT3 activator 102, STAT1 blocker 0, STAT1 act 100, FLuc inh counter 3, FLuc stim CS 1 and STAT3 inh -4.
Screening Cc1ccc(C(=O)/C=C\NCc2ccccc2)cc1 returned STAT3 activator 107, STAT1 blocker -33, STAT1 act 130*, FLuc inh counter 18, FLuc stim CS 0.8 and STAT3 inh -7.
For COC(=O)c1sccc1NC(=O)CNC(=O)c1ccccc1 the results were STAT3 activator 104, STAT1 blocker -1, STAT1 act 100, FLuc inh counter -6, FLuc stim CS 1.1 and STAT3 inh 2.
Nc1nn2cc(-c3ccccc3)nc2c2ccccc12 was read as STAT3 activator 135*, STAT1 blocker -47, STAT1 act 143*, FLuc inh counter 85*, FLuc stim CS 0.2 and STAT3 inh -40.
`COc1cc(NC(=O)CN(C)C2CCCCC2)c(C)cc1[N+](=O)[O-]` gave STAT3 activator 98, STAT1 blocker 9, STAT1 act 92, FLuc inh counter -6, FLuc stim CS 1.1 and STAT3 inh 4.
Screening O=S(=O)(NC1c2cccc3cccc(c23)C1N1CCNCC1)c1ccccc1 (stereo not drawn) returned STAT3 activator 105, STAT1 blocker -4, STAT1 act 104, FLuc inh counter -6, FLuc stim CS 1.1 and STAT3 inh 1.
For COc1ccccc1NC(=O)CN1CCSc2ccccc21 the results were STAT3 activator 98, STAT1 blocker 8, STAT1 act 92, FLuc inh counter 1, FLuc stim CS 1 and STAT3 inh 6.
Screening COc1ccc(CCN2C(=O)CSC2c2ccc(OC)c(OC)c2)cc1OC (stereo not drawn) returned STAT3 activator 98, STAT1 blocker 0, STAT1 act 98, FLuc inh counter -7, FLuc stim CS 1.1 and STAT3 inh 5.
Cn1c(N/N=C\c2cccc(O)c2)cc(=O)n(C)c1=O was read as STAT3 activator 91, STAT1 blocker -5, STAT1 act 104, FLuc inh counter 6, FLuc stim CS 0.9 and STAT3 inh 13.
Cc1ccc(S(=O)(=O)Oc2ccc(/C=N/NC(=O)c3nn(C)cc3[N+](=O)[O-])cc2)cc1 was read as STAT3 activator 97, STAT1 blocker 2, STAT1 act 98, FLuc inh counter -4, FLuc stim CS 1 and STAT3 inh -1.
c1ccc2c(c1)nnn1c3ccccc3nc21 was read as STAT3 activator 60, STAT1 blocker -51, STAT1 act 146*, FLuc inh counter 44, FLuc stim CS 0.6 and STAT3 inh 48*.
For S=C(NC1CCCCC1)N1CCN(Cc2ccccc2Cl)CC1 the results were STAT3 activator 98, STAT1 blocker -1, STAT1 act 99, FLuc inh counter -3, FLuc stim CS 1 and STAT3 inh 7.
For O=C1c2cccnc2C(=O)N1C1CCCCC1 the results were STAT3 activator 105, STAT1 blocker 11, STAT1 act 90, FLuc inh counter -10, FLuc stim CS 1.1 and STAT3 inh -2.
NC(=O)c1ccccc1NC(=O)/C=C/c1ccc(Cl)cc1 was read as STAT3 activator 82, STAT1 blocker -58, STAT1 act 144*, FLuc inh counter 80*, FLuc stim CS 0.2 and STAT3 inh 28.
Cc1c(C(=O)OC2CCC(C)CC2)[nH]c2c1C(=O)CCC2 (stereo not drawn) was read as STAT3 activator 75, STAT1 blocker -51, STAT1 act 146*, FLuc inh counter 2, FLuc stim CS 1 and STAT3 inh 35.
COc1ccc(-c2cn3ccccc3n2)cc1[N+](=O)[O-] was read as STAT3 activator 76, STAT1 blocker -50, STAT1 act 144*, FLuc inh counter 79*, FLuc stim CS 0.2 and STAT3 inh 29.
For O=C(CSc1nncc2ccccc12)N1CCCCC1 the results were STAT3 activator 110, STAT1 blocker -32, STAT1 act 130*, FLuc inh counter 6, FLuc stim CS 0.9 and STAT3 inh -5.
For Cn1cnnc1SCC(=O)Nc1cc(S(=O)(=O)N2CCCCCC2)ccc1Cl the results were STAT3 activator 86, STAT1 blocker -1, STAT1 act 101, FLuc inh counter -5, FLuc stim CS 1.1 and STAT3 inh 19.
For NC(=O)c1cc2ccc(O)cc2oc1=Nc1ccccc1 the results were STAT3 activator 85, STAT1 blocker -34, STAT1 act 130*, FLuc inh counter -3, FLuc stim CS 1 and STAT3 inh 24.
`CN(c1ccc(C(=O)Nc2ccc3c(c2)OCCO3)cc1)S(C)(=O)=O` gave STAT3 activator 103, STAT1 blocker -29, STAT1 act 127, FLuc inh counter 56*, FLuc stim CS 0.4 and STAT3 inh -3.
